Experiment [1] deals with Aldo-keto reductase family 1 member B1 (Bos taurus) (UniProt P16116). The experiment is described as follows: Compound was tested in vitro for inhibition of aldose reductase activity in partially purified bovine lens preparation at 10 e-8 M.
Experiment [2] relates to Rattus norvegicus. The experiment is described as follows: Tested for in vivo inhibition of galactitol accumulation in the sciatic nerve of galactose-fed rats.4.9 (mg/kg/day); NS=Not significant. The format is functional, organism-based. The method, boiled down:
(§1)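 Rats fed a 20% galactose diet for 4 days, with test compound given in the diet at the stated daily dose (mg/kg/day). Read-out is inhibition of galactitol (polyol) accumulation in sciatic nerve. Values are % inhibition, mean ± SEM of six animals; p < 0.01 unless marked (some p < 0.05). NS = no significant inhibition of polyol accumulation. Tolrestat was the reference standard.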

Experiment [3] relates to Rattus norvegicus. The experiment is described as follows: Tested for in vivo inhibition of galactitol accumulation in the lens of galactose-fed rats at the dose of 4.9 (mg/kg/day); NS=Not significant. It counts as functional, organism-based. The note with it: Lens of camera-type eye.
The target in experiment [4] is Aldo-keto reductase family 1 member B1 (Bos taurus) (UniProt P16116). Kind of experiment: Inhibition of aldose reductase activity in partially purified bovine lens preparation at 10e-5 M. An outline of the steps: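 Partially purified bovine lens aldose reductase. Reduction of DL-glyceraldehyde substrate followed spectrophotometrically. Activity expressed as average inhibition at the tested concentrations, 1×10^-5, 1×10^-6, 1×10^-7 and 4×10^-6 M as printed; IC50 in M where given.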

Experiment [5] concerns Rattus norvegicus. The experiment is described as follows: Tested for in vivo inhibition of galactitol accumulation in the lens of galactose-fed rats at the dose of 5.3 (mg/kg/day); NS=Not significant. The conditions noted are these: Lens of camera-type eye. It counts as functional, organism-based.
Experiment [6] deals with Rattus norvegicus. The experiment is described as follows: Tested for in vivo inhibition of galactitol accumulation in the sciatic nerve of galactose-fed rats at the dose of 5.3 (mg/kg/day); NS=Not significant. It counts as functional, organism-based. The method, boiled down: as §1
The subject of experiment [7] is Rattus norvegicus. Kind of experiment: Tested for in vivo inhibition of galactitol accumulation in the sciatic nerve of galactose-fed rats at the dose of 26.2 (mg/kg/day); NS=Not significant. The format is functional, organism-based. The method, boiled down:
(§2)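 Rats were given a 20% galactose diet for 4 days, with the test compound administered in the diet. Sciatic nerve galactitol accumulation was measured, and activity is given as % inhibition at the stated daily dose (mg/kg/day). Values are mean ± SEM, n = 6 animals; p < 0.01 unless indicated. NS means no significant inhibition of polyol accumulation.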

Experiment [8] concerns Rattus norvegicus. Kind of experiment: Tested for in vivo inhibition of galactitol accumulation in the sciatic nerve of galactose-fed rats at the dose of 1.1 (mg/kg/day); NS=Not significant.
Experiment [9] relates to Rattus norvegicus. The experiment is described as follows: Tested for in vivo inhibition of galactitol accumulation in the sciatic nerve of galactose-fed rats at the dose of 102.8 (mg/kg/day); NS=Not significant. The format is functional, organism-based. The method, boiled down:
as §2

The test system of experiment [10] is Rattus norvegicus. Kind of experiment: Tested for in vivo inhibition of galactitol accumulation in the lens of galactose-fed rats at the dose of 102.8 (mg/kg/day); NS=Not significant. The format is functional, organism-based. The conditions noted are these: Lens of camera-type eye.
The target of experiment [11] is Aldo-keto reductase family 1 member B1 (Bos taurus) (UniProt P16116). Kind of experiment: Inhibition of aldose reductase activity in partially purified bovine lens preparation at 4*10 e-8 M.
Experiment [12] has as its system Rattus norvegicus. The experiment is described as follows: Tested for in vivo inhibition of galactitol accumulation in the lens of galactose-fed rats at the dose of 91.6 (mg/kg/day); NS=Not significant. It counts as functional, organism-based. The note with it: Lens of camera-type eye. The method, boiled down: (§3)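 Galactosemic rats were fed 20% galactose for 4 days, with the compound mixed into the diet. […] galactitol accumulation was measured, and activity is given as % inhibition at the stated daily dose (mg/kg/day). Values are mean ± SEM of six animals; p < 0.01 unless indicated. NS means no significant inhibition of polyol accumulation.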

Experiment [13] deals with Rattus norvegicus. Kind of experiment: Tested for in vivo inhibition of galactitol accumulation in the sciatic nerve of galactose-fed rats at the dose of 91.6 (mg/kg/day); NS=Not significant. The format is functional, organism-based. The method, boiled down: as §1
For experiment [14], the system named is Rattus norvegicus. Kind of experiment: Tested for in vivo inhibition of galactitol accumulation in the sciatic nerve of galactose-fed rats. at the dose of 1.0 (mg/kg/day); NS=Not significant. The format is functional, organism-based. The method, boiled down:
as §1

The subject of experiment [15] is Rattus norvegicus. The experiment is described as follows: Tested for in vivo inhibition of galactitol accumulation in the sciatic nerve of galactose-fed rats at the dose of 55.4 (mg/kg/day); NS=Not significant. The format is functional, organism-based. An outline of the steps: as §1
Experiment [16] deals with Rattus norvegicus. Kind of experiment: Tested for in vivo inhibition of galactitol accumulation in the lens of galactose-fed rats at the dose of 55.4 (mg/kg/day); NS=Not significant. The format is functional, organism-based. The conditions noted are these: Lens of camera-type eye. The method, boiled down:
as §3

For experiment [17], the system named is Rattus norvegicus. The experiment is described as follows: Tested for in vivo inhibition of galactitol accumulation in the lens of galactose-fed rats at the dose of 24 (mg/kg/day); NS=Not significant. The format is functional, organism-based. The conditions noted are these: Lens of camera-type eye.
Experiment [18] has as its system Rattus norvegicus. The experiment is described as follows: Tested for in vivo inhibition of galactitol accumulation in the sciatic nerve of galactose-fed rats at the dose of 24; NS=Not significant. It counts as functional, organism-based. The method, boiled down:
as §2

The test system of experiment [19] is Rattus norvegicus. The experiment is described as follows: Tested for in vivo inhibition of galactitol accumulation in the sciatic nerve of galactose-fed rats at the dose of 1.0 (mg/kg/day); NS=Not significant.
In experiment [20] the test system is Rattus norvegicus. The experiment is described as follows: Tested for in vivo inhibition of galactitol accumulation in the sciatic nerve of galactose-fed rats at the dose of 24 (mg/kg/day); NS=Not significant. The format is functional, organism-based. The method, boiled down:
as §2

In experiment [21] the test system is Rattus norvegicus. Kind of experiment: Tested for in vivo inhibition of galactitol accumulation in the sciatic nerve of galactose-fed rats at the dose of 54.8 (mg/kg/day). The format is functional. The method, boiled down:
as §1

Experiment [22] concerns Rattus norvegicus. The experiment is described as follows: Tested for in vivo inhibition of galactitol accumulation in the lens of galactose-fed rats at the dose of 54.8 (mg/kg/day); NS=Not significant. The conditions noted are these: Lens of camera-type eye. It counts as functional, organism-based.

Active and inactive are the calls of the source. The rule behind the calls is not given here.

These results are taken from ChEMBL document CHEMBL1127562, “N-substituted spirosuccinimide, spiropyridazine, spiroazetidine, and acetic acid aldose reductase inhibitors derived from isoquinoline-1,3-diones. 2” (J Med Chem, 1994).

For orientation: inhibition means the share of the control response that was lost under treatment. As for `CN1C(=O)c2ccc(Cl)cc2C(CC(=O)O)C1=O` (configuration not stated), in experiment [1], the inhibition amounted to 35%. The inhibition entry in experiment [2] and in [3] was “inactive” each time.

Turning to `CN1C(=O)c2ccc(Cl)cc2C(CC(N)=O)C1=O` (configuration not stated), the inhibition entry in experiment [4], in experiment [5] and in [6] was “inactive” in each case.

`O=C(O)CN1C(=O)CC2(C1=O)C(=O)N(Cc1ccc(Br)cc1F)C(=O)c1ccc(F)cc12` (configuration not stated) had an inhibition in [4] of 60%. Moreover, the inhibition result in experiment [7] was “inactive”.

`CCN1C(=O)CC2(C(=O)N(C)C(=O)c3ccc(Cl)cc32)C1=O` (configuration not stated): the inhibition result in experiment [4] and in experiment [8] was “inactive” in each case.

On to `O=C(O)CC1C(=O)N(Cc2ccc(Br)cc2F)C(=O)c2ccccc21` (configuration not stated), for which the inhibition result in experiment [9] and in experiment [10] was “inactive” in each case. In experiment [11], this compound yielded an inhibition of 50%.

With `CCCN1C(=O)c2ccccc2C(CC(=O)NC(=O)OC)C1=O` (configuration not stated), the inhibition result in [4], in experiment [12] and in experiment [13] was “inactive” throughout.

As for `CCCCN1C(=O)CC2(C1=O)C(=O)N(Cc1ccc(Br)cc1F)C(=O)c1ccc(F)cc12` (configuration not stated), the inhibition entry in experiment [4] and in experiment [14] was “inactive” each time.

For `O=C1c2ccccc2C2(CC(=O)N(NS(=O)(=O)C(F)(F)F)C2=O)C(=O)N1Cc1ccc(Br)cc1F` (configuration not stated), the inhibition entry in [4], in experiment [15] and in experiment [16] was “inactive” in each case.

`O=C(O)CC1C(=O)N(Cc2nc3cc(C(F)(F)F)ccc3s2)C(=O)c2ccccc21` (configuration not stated) yielded an inhibition in experiment [11] of 65%. Besides, the inhibition result in experiment [17] and in experiment [18] was “inactive” in each case.

Regarding `CCCN1C(=O)CC2(C1=O)C(=O)N(Cc1ccc(Br)cc1F)C(=O)c1ccc(F)cc12` (configuration not stated), the inhibition entry in [4] and in experiment [19] was “inactive” throughout.

Consider `O=C(O)CC1C(=O)N(Cc2nc3cc(C(F)(F)F)ccc3s2)C(=O)c2ccc(F)cc21` (configuration not stated), for which, in experiment [11], the inhibition turned out to be 62%. Moreover, the inhibition entry in [20] and in experiment [17] was “inactive” each time.

The Inhibition is the share of the control response that was lost under treatment. Higher therefore signals a strong effect. On to `COC(=O)N(C(=O)OC)N1C(=O)CC2(C(=O)N(Cc3ccc(Br)cc3F)C(=O)c3ccccc32)C1=O` (configuration not stated), for which, in experiment [21], the Inhibition worked out at 50%. Besides, the inhibition result in experiment [4] and in experiment [22] was “inactive” each time.
